Hsp70 act – transcriptional activators of Hsp70; actives 0.04% (n = 200,000); AID 1203; HeLa Hsp70 promoter luciferase reporter, luminescence; scaled: vehicle 0, proteasome-inhibitor control 100%; activation, % at 10 µM;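 active means activation above the mean across all tested compounds plus 3 SD, cutoff set per campaign, cut at about 5.5% in these data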;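 further: 100% = MG132 at 30 µM as the positive control and 0% = DMSO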
Rad51 HR inh – Rad51 (human) homologous recombination inhibition; Q06609; hRad51 DNA strand exchange, fluorescence dequenching; inhibition, % at 10 µM; actives 0.085% (n = 200,000); AID 1385;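 active means inhibition above 40% at the single screening dose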;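 further: 0% = DMSO control wells and 100% = blanks with heterologous ssDNA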
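Test system: preformed human Rad51 ssDNA filaments; also added: Donor/quencher-labelled 47-bp dsDNA substrate; doses: 10 µM final, single point; times: 37 °C 15-min filament assembly, 30-min compound preincubation, 15-min exchange; detection: FRET fluorescence dequenching, excitation 485 nm, emission 520 nm; read-out basis: Fluorescence-based percent inhibition, control- and blank-normalised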
HSF-1 act – increases HSF-1 driven luciferase reporter signal; NIH3T3-HGL HSF-1 luciferase reporter, MG132, 8 h; 100% = twice DMSO control signal; activation, % at 9 µM; actives 1.7% (n = 300,000);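 active means mean replicate activation of at least 50% with a set share of replicates each reaching 50%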;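 further: 0% = median of the neutral control wells and 100% = twice that signal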
MDM2 E3 inh – inhibitors of human Mdm2 E3 ubiquitin ligase; Q00987; cell-based MDM2 ubiquitination luciferase reporter, 2 h; 0 = plate control, 100 = twice control, blank-subtracted; signal enhancement, % at 5 µM; actives 0.11% (n = 210,000); AID 1230;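 active means signal enhancement of 30% or more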;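 further: luminescence tracks abundance of the self-degrading MDM2-luciferase fusion protein; higher signal means inhibition of MDM2 E3 ligase activity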
Target sequence (Q00987 whole entry, looked up, the tested form may be a part): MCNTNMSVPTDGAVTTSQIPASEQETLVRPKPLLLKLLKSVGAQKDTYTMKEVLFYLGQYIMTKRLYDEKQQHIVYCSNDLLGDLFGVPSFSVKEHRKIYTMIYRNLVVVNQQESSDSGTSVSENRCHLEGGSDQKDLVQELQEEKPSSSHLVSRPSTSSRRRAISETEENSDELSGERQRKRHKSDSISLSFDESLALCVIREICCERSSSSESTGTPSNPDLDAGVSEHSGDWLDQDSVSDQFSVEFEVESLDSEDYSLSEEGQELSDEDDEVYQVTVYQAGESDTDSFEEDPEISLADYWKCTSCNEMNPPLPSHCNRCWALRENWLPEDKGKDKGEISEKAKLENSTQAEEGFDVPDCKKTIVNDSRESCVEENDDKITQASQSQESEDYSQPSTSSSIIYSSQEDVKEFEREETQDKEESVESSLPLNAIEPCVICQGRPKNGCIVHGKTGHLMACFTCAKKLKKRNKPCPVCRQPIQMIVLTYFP
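Test system: mammalian cells stably expressing self-ubiquitinating, self-degrading MDM2 E3–luciferase fusion; Amount: 2000 cells in each well; Medium: DMEM; Schedule: 4 h settle plus 2 h compound, 37 °C; Technique: SteadyLite luciferase luminescence after 15 min room-temperature reagent incubation; Benchmarks: plate control and blank wells.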
HSV replic up – increases HSV replication in cells. actives 0.005% (n = 220,000). maximum fold increase. HSV replication augmentation in cells, fold increase; in the data active means maximum fold increase above about 1.5; tested in PC3 cells
HSF1 inh – HSF1 inhibition; actives 0.77% (n = 300,000); NIH3T3-HGL HSE-luciferase, MG132-induced, luminescence 8 h; stronger effect = lower value; activity change, negative = inhibition, % at 7.5 µM (by protocol); AID 2098;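 active means more than half of replicate wells show activity change below -50%, luminescence cut by over half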;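 further: luciferase reports HSF-1 transcriptional activity via heat shock element; 0% = median of DMSO wells and -100% = zero luminescence signal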
* = called active by the depositor; i = inactive; ? = inconclusive; / = no result given. In the library only some 2.6% were active in any assay of this set; here they are far more common.

SMILES	Hsp70 act	Rad51 HR inh	HSF-1 act	MDM2 E3 inh	HSV replic up	HSF1 inh
COc1ccccc1CCC(=O)OCC(=O)Nc1c(Br)cc(C)cc1Br	/	/	61*	/	/	18
O=C(Nc1cccc(Cl)c1)C1CCCN(S(=O)(=O)c2ccc(F)cc2)C1 (stereo not drawn)	0	0	89*	-21	i	44
Cn1c(=O)oc2cc(S(=O)(=O)N3CCCCC3)ccc21	/	/	113*	/	/	47
c1ccc2sc(Sc3ncnc4sccc34)nc2c1	0	-2	329*	-8	i	235
O=C(Nc1ccc2[nH]ncc2c1)c1ccccc1Cl	/	/	-74	/	/	-67*
N#CC1CCN(C(=O)c2ccc3c(Cl)c4c(nc3c2)CCCC4)CC1	/	/	21	/	/	15
CN(Cc1ccc(F)cc1)C(=O)CCc1nnc(-c2ccccc2)o1	0	18	22	-3	i	14
Cc1csc(NC(=O)c2ccc3ccccc3n2)n1	/	/	55*	/	/	26
COc1cc([N+](=O)[O-])cc(/C=N/NC(=O)c2ccc(C)nc2)c1O	0	2	-13	-5	i	-17
COc1cccc(NC(=O)c2ccc3c(c2)CCN3S(C)(=O)=O)c1	/	/	21	/	/	7
Cc1ccc(-c2cc(N)n3nc(-c4ccc(C)cc4)cc3n2)cc1	0	/	18	-6	/	3
CC(=O)n1cc(N(C(=O)CCl)c2ccc([N+](=O)[O-])cc2)c2ccccc21	/	14	75*	-8	i	61
Cc1ccc(C2CC(c3cccs3)=NN2C(=O)c2ccco2)o1 (stereo not drawn)	0	-1	7	-5	i	2
CCOC(=O)C1=C(CN2CCN(C(=O)c3ccco3)CC2)NC(=O)NC1c1ccccc1 (stereo not drawn)	/	/	11	/	/	-2
O=C(Nc1ccc2ccccc2c1)c1cccc(F)c1	/	2	79*	-23	i	39
O=c1c(Br)c(N2CCCCC2)cnn1-c1ccccc1	0	-10	31	4	i	31
C/C(=N\N(C)C)C1=C(O)c2ccccc2C1=O	0	9	2	3	i	1
COc1cc(/C=C/c2ccc3cccc(OC)c3n2)c(OC(C)=O)c([N+](=O)[O-])c1	0	-3	7	-10	i	-13
Cc1cc(C(F)(F)F)c(C#N)c(SCC(=O)Nc2nc3ccccc3s2)n1	0	-129	-77	-7	?	-73*
CCOc1ccc(CNCCCSc2ncccn2)cc1OC	/	/	-74	/	/	-68*
O=c1c2ccccc2cnn1-c1ccc(Br)cc1	0	/	30	-4	i	26
CCOC(=O)C1CCN(c2c(NCc3ccc(C(=O)NC4CCCC4)cc3)c(=O)c2=O)CC1	0	-3	10	-6	i	7
COc1nc(-c2ccccc2)c2cc(Br)ccc2n1	/	/	-75	/	/	-68*
O=C1/C(=C/c2cccs2)SC(=S)N1c1cccc(O)c1	/	16	4	0	i	15
O=C(Nc1ccc(F)cc1)c1nc(S(=O)(=O)Cc2ccccc2)ncc1Cl	/	/	-89	/	/	-85*
SMILES	Hsp70 act	Rad51 HR inh	HSF-1 act	MDM2 E3 inh	HSV replic up	HSF1 inh
CC(C)S(=O)(=O)c1csc(NC(=O)Nc2ccc(Cl)cc2)c1	/	-6	77*	-11	i	60
O=C(Nc1nccs1)c1ccc(-c2cccc([N+](=O)[O-])c2)o1	0	6	46	-16	i	17
CC1CCCCN1S(=O)(=O)c1ccc(C(=O)N2CCOCC2)cc1 (stereo not drawn)	/	/	4	/	/	-9
O=S(=O)(Nc1nc2ccccc2[nH]1)c1ccccc1	0	5	-1	-12	i	1
Cc1cc(C)c(S(=O)(=O)Nc2cccc(/C=C/C(=O)O)c2)c(C)c1	0	/	83*	-2	i	41
COc1cc(/C=N/Nc2nc3ccccc3[nH]c2=O)ccc1O	0	14	-28	-18	i	-9
COc1cc(/C=C2/SC(=S)N(CCC(=O)Nc3ccccc3)C2=O)cc(OC)c1OC	/	/	-3	/	/	5
COc1ccc(C(=O)N/N=C(\c2ccccc2)c2ccccn2)cc1	0	4	100*	-8	i	38
O=C1/C(=C/c2ccc(Cl)cc2)SC(=S)N1CCC(=O)N1CCCCC1CCO (stereo not drawn)	/	/	14	/	/	3
COc1ccccc1N1CCN(/N=C\c2ccc(C)o2)CC1	0	-11	63*	-29	i	31
COc1cc(OC)cc(-c2cc3nc(C)c(CCC(=O)NCc4ccccc4)c(C)n3n2)c1	/	9	-53	-6	i	-57*
CC1CCN(S(=O)(=O)c2cccc(C(=O)Nc3ccccc3)c2)CC1	0	/	9	-8	i	-7
CC1CCCCN1C(=O)CNCC1CCCO1 (stereo not drawn)	0	15	8	-11	i	-2
COc1ccc(Cl)cc1C(=O)NCC(=O)OCc1ccccc1	/	/	-65	/	/	-52*
Cc1csc(NC(=O)c2cnc3ccccc3n2)n1	/	/	-1	/	/	1
COc1cccc(-c2nc3ccccc3s2)c1O	0	-2	90*	-39	i	39
Cc1cc2nc3ccc(=[N+](C)C)cc-3sc2cc1N	/	3	58*	-18	i	44
N#Cc1ccc(CSc2ccccn2)c(Cl)c1	/	/	50	/	/	21
CC(=O)Nc1cccc(C(=O)OCC(=O)N2CCC(c3ccccc3)=N2)c1	/	/	25	/	/	9
CCOc1ccc(NC(=O)Nc2cccn(Cc3ccccc3)c2=O)cc1	0	41*	18	-22	i	8
O=C(Nc1ccccc1O)c1csc2c1CCCC2	0	3	93*	9	i	39
CC(=O)N1c2ccc(S(=O)(=O)NCCC(=O)Nc3ccc(F)cc3)cc2CC1C (stereo not drawn)	/	/	3	/	/	-1
COc1ccc2c(c1OC)C(=O)OC2Nc1ccc(S(=O)(=O)N=C(N)N)cc1 (stereo not drawn)	/	2	-69	-11	i	-60*
O=C(COc1ccc(Br)cc1CO)Nc1ccccc1	0	4	21	-5	i	10
O=C1CSC(c2cn(-c3ccccc3)nc2-c2ccc3c(c2)OCCO3)N1CCN1CCOCC1 (stereo not drawn)	0	-5	58*	-6	i	14
C=CCN(CC(O)c1cccc([N+](=O)[O-])c1)C(C)CCc1ccccc1 (stereo not drawn)	/	/	-83	-7	i	-78*

Screening data as filed in PubChem.
